# Laboratory results published in ChEMBL document CHEMBL1131335, “Modulation of receptor and receptor subtype affinities using diastereomeric and enantiomeric monosaccharide scaffolds as a means to structural and biological diversity. A new route to ether synthesis” (J Med Chem, 1998).
# Columns and labels:
# Somatostatin receptor = assay: Binding affinity was measured for SRIF receptor on AtT-20 mouse pituitary cells; type: cell-based; details: pituitary gland cell
# Substance-P receptor [1] = target: T1, Substance-P receptor (Homo sapiens, UniProt P25103); assay: Binding affinity was measured for Tachykinin receptor 1; Did not bind
# [2] = target: Somatostatin receptor type 3 (Homo sapiens, UniProt P32745); assay: Binding affinity for human receptor subtype hSSTR3.
# How it was run: (§1)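 Radioligand competition on membranes from CHO-K1 cells expressing hSSTR1–5, in 50 mM Tris-HCl pH 7.8 with 1 mM EGTA, 5 mM MgCl2 and protease inhibitors (leupeptin, pepstatin, bacitracin, aprotinin). Tracer was [125I-Tyr11]SRIF-14 at 0.1 nM final. Compounds ran 0.01–10,000 nM as seven-point full-log titrations, in triplicate, in at least two separate experiments. Incubation was 45 min at room temperature, then filtration onto PEI-pretreated GF/C filters and scintillation counting.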
# [3] = target: Somatostatin receptor type 4 (Homo sapiens, UniProt P31391); assay: Binding affinity for human receptor subtype hSSTR4.; how it was run: as §1
# [4] = target: Somatostatin receptor type 2 (Homo sapiens, UniProt P30874); assay: Binding affinity for human receptor subtype hSSTR2
# How it was run: as §1, with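 “aprotinin).” for “aprotinin). Tracer was [125I-Tyr11]SRIF-14 at 0.1 nM final.”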
# [5] = target: T2, Somatostatin receptor type 5 (Homo sapiens, UniProt P35346); assay: Binding affinity for human receptor subtype hSSTR5.
# How it was run: as §1, with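 “aprotinin).” for “aprotinin). Tracer was [125I-Tyr11]SRIF-14 at 0.1 nM final.”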
# [6] = target: Somatostatin receptor type 1 (Homo sapiens, UniProt P30872); assay: Binding affinity for human receptor subtype hSSTR1
# How it was run: as §1, with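 “aprotinin).” for “aprotinin). Tracer was [125I-Tyr11]SRIF-14 at 0.1 nM final.”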
# [7] = target: T2, Somatostatin receptor type 5; assay: Binding affinity for human receptor subtype hSSTR5.; Did not bind; how it was run: as §1
# Substance-P receptor [8] = target: T1, Substance-P receptor; assay: Binding affinity was measured for Tachykinin receptor 1
# T1 sequence (P25103 whole entry): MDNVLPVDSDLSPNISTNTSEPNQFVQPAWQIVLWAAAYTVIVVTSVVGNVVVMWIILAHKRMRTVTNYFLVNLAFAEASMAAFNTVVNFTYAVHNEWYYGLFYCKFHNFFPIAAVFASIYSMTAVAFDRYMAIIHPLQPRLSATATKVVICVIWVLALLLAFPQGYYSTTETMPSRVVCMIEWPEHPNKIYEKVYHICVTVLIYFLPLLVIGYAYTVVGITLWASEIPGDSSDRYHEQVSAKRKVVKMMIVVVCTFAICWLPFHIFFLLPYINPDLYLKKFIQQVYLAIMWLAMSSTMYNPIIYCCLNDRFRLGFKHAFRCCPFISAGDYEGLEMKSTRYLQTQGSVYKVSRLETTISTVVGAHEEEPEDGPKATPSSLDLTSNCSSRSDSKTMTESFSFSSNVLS
# T2 sequence (P35346 whole entry): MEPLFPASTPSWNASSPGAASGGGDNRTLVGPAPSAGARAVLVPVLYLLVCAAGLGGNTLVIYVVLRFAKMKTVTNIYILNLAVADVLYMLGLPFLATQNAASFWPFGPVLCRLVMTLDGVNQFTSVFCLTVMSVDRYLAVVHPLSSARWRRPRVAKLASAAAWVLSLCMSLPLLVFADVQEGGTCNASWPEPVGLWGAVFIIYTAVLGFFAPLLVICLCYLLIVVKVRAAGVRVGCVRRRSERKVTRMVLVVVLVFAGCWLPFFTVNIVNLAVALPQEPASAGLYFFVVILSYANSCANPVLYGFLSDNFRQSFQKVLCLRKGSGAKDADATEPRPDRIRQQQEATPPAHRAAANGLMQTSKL
# Sequence of Somatostatin receptor type 3 (P32745 whole entry): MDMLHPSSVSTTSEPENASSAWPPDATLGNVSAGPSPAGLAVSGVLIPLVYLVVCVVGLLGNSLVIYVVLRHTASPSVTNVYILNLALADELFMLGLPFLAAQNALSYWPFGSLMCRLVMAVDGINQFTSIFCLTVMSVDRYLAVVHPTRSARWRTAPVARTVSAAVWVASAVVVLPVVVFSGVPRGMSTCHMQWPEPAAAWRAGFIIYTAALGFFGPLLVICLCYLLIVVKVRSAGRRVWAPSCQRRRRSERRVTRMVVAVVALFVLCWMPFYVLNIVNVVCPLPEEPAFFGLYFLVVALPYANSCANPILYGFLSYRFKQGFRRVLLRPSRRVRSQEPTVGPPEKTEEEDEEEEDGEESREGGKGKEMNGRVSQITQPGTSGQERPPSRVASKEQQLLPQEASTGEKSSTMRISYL
# Sequence of Somatostatin receptor type 2 (P30874 whole entry): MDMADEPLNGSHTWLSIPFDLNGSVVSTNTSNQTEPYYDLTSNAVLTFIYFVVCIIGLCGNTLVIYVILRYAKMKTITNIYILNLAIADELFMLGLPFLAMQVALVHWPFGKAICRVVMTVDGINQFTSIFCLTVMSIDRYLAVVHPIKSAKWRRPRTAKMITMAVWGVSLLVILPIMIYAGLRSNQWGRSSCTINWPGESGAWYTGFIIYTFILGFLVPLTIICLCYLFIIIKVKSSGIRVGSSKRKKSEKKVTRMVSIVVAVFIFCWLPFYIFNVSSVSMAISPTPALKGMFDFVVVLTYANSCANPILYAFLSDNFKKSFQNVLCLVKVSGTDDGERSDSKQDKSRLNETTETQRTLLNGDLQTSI
# Sequence of Somatostatin receptor type 1 (P30872 whole entry): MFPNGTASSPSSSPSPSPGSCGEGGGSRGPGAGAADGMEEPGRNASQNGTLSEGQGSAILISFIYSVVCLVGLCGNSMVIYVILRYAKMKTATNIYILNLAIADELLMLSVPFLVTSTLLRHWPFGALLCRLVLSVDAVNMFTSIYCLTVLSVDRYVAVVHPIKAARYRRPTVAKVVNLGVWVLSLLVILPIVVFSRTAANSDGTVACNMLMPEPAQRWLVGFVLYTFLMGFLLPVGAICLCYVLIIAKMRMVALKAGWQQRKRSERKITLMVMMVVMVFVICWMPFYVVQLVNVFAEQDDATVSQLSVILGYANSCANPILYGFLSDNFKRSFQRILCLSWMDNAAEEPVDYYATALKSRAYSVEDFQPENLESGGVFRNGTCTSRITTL
# Sequence of Somatostatin receptor type 4 (P31391 whole entry): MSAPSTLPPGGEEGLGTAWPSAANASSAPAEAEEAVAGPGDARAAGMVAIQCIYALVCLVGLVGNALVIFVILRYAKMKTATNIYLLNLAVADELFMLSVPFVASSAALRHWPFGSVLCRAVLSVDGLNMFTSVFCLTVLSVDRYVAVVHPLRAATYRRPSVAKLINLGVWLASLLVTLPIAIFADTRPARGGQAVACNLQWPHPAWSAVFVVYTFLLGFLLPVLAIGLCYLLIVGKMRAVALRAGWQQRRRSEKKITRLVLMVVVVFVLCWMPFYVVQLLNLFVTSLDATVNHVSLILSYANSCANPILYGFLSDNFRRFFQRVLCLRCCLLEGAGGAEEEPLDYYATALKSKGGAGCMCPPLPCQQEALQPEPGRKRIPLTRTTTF
smiles,measurement,setting,value
NCCCCCOC[C@H]1O[C@@H](OCCc2c[nH]c3ccccc23)[C@H](OCc2ccccc2)C[C@@H]1OCc1ccccc1,IC50,Somatostatin receptor,8400 nM
OCCCCCNC[C@H]1O[C@@H](OCCc2c[nH]c3ccccc23)[C@H](OCc2ccccc2)[C@@H](OCc2ccccc2)[C@@H]1OCc1ccccc1,IC50,Somatostatin receptor,14000 nM
OCCCCCCNC[C@H]1O[C@@H](OCCc2c[nH]c3ccccc23)[C@H](OCc2ccccc2)C[C@@H]1OCc1ccccc1,IC50,Somatostatin receptor,5100 nM
Fc1ccc(OC[C@H]2O[C@@H](OCCc3c[nH]c4ccccc34)[C@H](OCc3ccc4ccccc4c3)[C@@H](OCc3ccccc3)[C@@H]2OCc2ccccc2)cc1,IC50,Substance-P receptor [1],Not Active
NCCCCCNC[C@H]1O[C@@H](OCCc2c[nH]c3ccccc23)[C@H](OCc2ccccc2)[C@@H](OCc2ccccc2)[C@@H]1OCc1ccccc1,Ki,[2],600 nM
same,Ki,[3],500 nM
same,Ki,[4],600 nM
same,Ki,[5],1300 nM
same,IC50,Somatostatin receptor,13000 nM
same,Ki,[6],2100 nM
Fc1ccc(COC[C@H]2O[C@@H](OCCc3c[nH]c4ccccc34)[C@H](OCc3ccc4ccccc4c3)[C@@H](OCc3ccccc3)[C@@H]2OCc2ccccc2)cc1,IC50,Substance-P receptor [1],Not Active
NCCCCCOC[C@H]1O[C@@H](OCCc2c[nH]c3ccccc23)[C@H](OCc2c[nH]cn2)C[C@@H]1OCc1ccccc1,IC50,Somatostatin receptor,4100 nM
CC(=O)NCCCCCOC[C@H]1O[C@@H](OCCc2c[nH]c3ccccc23)[C@H](OCc2ccc3ccccc3c2)[C@@H](OCc2ccccc2)[C@@H]1OCc1ccccc1,IC50,Substance-P receptor [1],Not Active
CO[C@@H]1O[C@H](COCCCCCN)[C@@H](OCc2ccccc2)[C@H](OCc2c[nH]cn2)[C@H]1OCc1ccccc1,IC50,Somatostatin receptor,5600 nM
CO[C@@H]1O[C@H](COCCCCCN)[C@@H](OCc2ccccc2)[C@H](OCc2ccccc2)[C@H]1OCc1ccccc1,IC50,Somatostatin receptor,5900 nM
NCCCCCOC[C@@H]1O[C@H](OCCc2c[nH]c3ccccc23)[C@H](OCc2c[nH]cn2)[C@H](OCc2ccccc2)[C@H]1OCc1ccccc1,Ki,[7],Not Active
C[C@@H](O)[C@@H]1NC(=O)[C@H](Cc2ccc(F)cc2)NC(=O)[C@@H](Cc2c[nH]c3ccccc23)NC(=O)[C@H](Cc2ccc3ccccc3c2)NC(=O)[C@@H]2CCCN2C(=O)[C@H](Cc2ccccc2)NC1=O,IC50,Substance-P receptor [8],65 nM
CC(=O)NCCCCCOC[C@H]1O[C@@H](OCCc2c[nH]c3ccccc23)[C@H](OCc2ccc(F)cc2)[C@@H](OCc2ccccc2)[C@@H]1OCc1ccccc1,IC50,Substance-P receptor [8],209 nM
NCCCCCCOC[C@H]1O[C@@H](OCCc2c[nH]c3ccccc23)[C@H](OCc2ccccc2)C[C@@H]1OCc1ccccc1,IC50,Somatostatin receptor,7000 nM
Fc1ccc(CO[C@H]2[C@H](OCCc3c[nH]c4ccccc34)O[C@H](COCc3ccc4ccccc4c3)[C@@H](OCc3ccccc3)[C@@H]2OCc2ccccc2)cc1,IC50,Substance-P receptor [1],Not Active
NCCCCCOC[C@H]1O[C@@H](CCc2c[nH]c3ccccc23)[C@H](OCc2ccccc2)[C@@H](OCc2ccccc2)[C@@H]1OCc1ccccc1,IC50,Somatostatin receptor,22000 nM
